Assay outcomes: PubChem, several laboratories
Wee1 degr inh – blocks degradation of human Wee1 kinase | reporter increase, % at 5 µM | 220,000 tested, 1.2% active | HeLa Luc-Wee1K328M stability, luciferase luminescence; 100% = proteasome inhibitor MG132 effect | AID 1321;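 active means activation above the mean of all tested compounds plus 3 SD, set per screening run, cut at about 8.8% in these data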;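 further: cells exposed to compound for 20 h before luminescence read; 0% = DMSO alone and 100% = MG132 at 30 µM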
Mdm2 ligase inh – inhibitors of human Mdm2 E3 ubiquitin ligase; 210,000 tested, 0.11% active; signal enhancement, % at 5 µM; cell-based MDM2 ubiquitination luciferase reporter, 2 h; 0 = plate control, 100 = twice control, blank-subtracted;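 active means signal enhancement of 30% or more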;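 further: luminescence tracks abundance of the self-degrading MDM2-luciferase fusion protein; higher signal means inhibition of MDM2 E3 ligase activity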
Target sequence (Q00987 whole entry, looked up, the tested form may be a part): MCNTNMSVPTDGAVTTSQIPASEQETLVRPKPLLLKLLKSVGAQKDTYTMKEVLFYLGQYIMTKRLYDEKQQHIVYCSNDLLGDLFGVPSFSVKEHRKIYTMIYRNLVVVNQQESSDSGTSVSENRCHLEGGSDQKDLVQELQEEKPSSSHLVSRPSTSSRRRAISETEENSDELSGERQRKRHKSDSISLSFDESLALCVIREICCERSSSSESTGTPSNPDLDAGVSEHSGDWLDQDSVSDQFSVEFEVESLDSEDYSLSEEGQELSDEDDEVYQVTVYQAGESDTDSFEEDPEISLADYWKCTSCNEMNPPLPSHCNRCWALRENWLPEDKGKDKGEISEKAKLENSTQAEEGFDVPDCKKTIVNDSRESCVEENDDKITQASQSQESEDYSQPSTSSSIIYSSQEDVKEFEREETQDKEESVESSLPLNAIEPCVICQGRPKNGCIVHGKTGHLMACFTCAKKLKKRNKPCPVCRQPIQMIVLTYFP
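Material: stable MDM2–luciferase fusion reporter cells / Quantity: 2000 cells/well / Dosing: single 5 µM compound dose, 0.2% final DMSO / Buffer or medium: DMEM / Schedule: 4 h cell settling then 2 h compound exposure, 37 °C / Detection: luminescence with SteadyLite reagent, 15 min at room temperature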
Hsp70 activator – switches on Hsp70 transcription | activation, % at 10 µM | AID 1203 | 200,000 tested, 0.04% active | HeLa Hsp70 promoter luciferase reporter, luminescence; scaled: vehicle 0, proteasome-inhibitor control 100%;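 active means activation above the mean across all tested compounds plus 3 SD, cutoff set per campaign, cut at about 5.5% in these data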;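 further: 100% = MG132 at 30 µM as the positive control and 0% = DMSO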
m-calpain inh – inhibitors of pig calpain II; 220,000 tested, 0.37% active; inhibition, % at 16 µM; purified calpain II, fluorogenic peptide substrate, 30 min;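 active means inhibition above about 50%, limit read from the data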
Pf gamet viab – kills late stage P. falciparum gametocytes. P. falciparum stage V gametocytes, ATP luminescence, 24 h. inhibition, % at 10.9 µM. 150,000 tested, 0.065% active;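 active means inhibition above the mean plus 3 SD of compounds within the control limits, set per campaign, cut at about 38% in these data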;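 further: 0% = DMSO wells and 100% = medium only without gametocytes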
Numbers without * were called inactive. Hits are enriched below; roughly 1.5% of the tested compounds scored in any of these assays.

How did CCO[C@H]1OC(C(N)=O)=C[C@@H](c2coc3ccccc3c2=O)[C@@H]1CCCO do in these assays?
Wee1 degr inh: 9.2*; Hsp70 activator: 0; m-calpain inh: 16; Pf gamet viab: 12

What do the screens show for `CC(C)C(=O)Nc1cccc(C(=O)Nc2ccc(S(=O)(=O)N3CCOCC3)cc2)c1`?
Pf gamet viab: -10

How did CCOC(=O)c1cnc(SC)nc1N do in these assays?
Wee1 degr inh: 0; Mdm2 ligase inh: -21; Hsp70 activator: 0; m-calpain inh: 2; Pf gamet viab: -4

How did Nc1cc(S(=O)(=O)N2CCCCC2)ccc1Oc1ccccc1 do in these assays?
Wee1 degr inh: 2; Mdm2 ligase inh: -13; Hsp70 activator: -1; m-calpain inh: 51*; Pf gamet viab: -2

What do the screens show for `CCC(CC)C(=O)Nc1cccc(C(=O)NC(C)(C)C)c1`?
Wee1 degr inh: 0; Mdm2 ligase inh: 7; Hsp70 activator: 0; m-calpain inh: -34; Pf gamet viab: -11

Results for CCc1ccc2[nH]c(O)c(N=Nc3nc(-c4ccccc4)cs3)c2c1 ?
Wee1 degr inh: 9.7*; Mdm2 ligase inh: -9; Hsp70 activator: 0; m-calpain inh: -47; Pf gamet viab: -26

How did CCCC(=O)Nc1nc2ccc(NC(=O)c3ccc(Br)o3)cc2s1 do in these assays?
Wee1 degr inh: 9.5*; Mdm2 ligase inh: -24; Hsp70 activator: 0; m-calpain inh: 36; Pf gamet viab: 18

How did CCCc1ccc(Oc2c(-c3ccc(O)c(C)c3O)n[nH]c2C)cc1 do in these assays?
Wee1 degr inh: -1; Mdm2 ligase inh: -9; Hsp70 activator: 0; m-calpain inh: 36; Pf gamet viab: -4

How did N=c1n(CC(=O)c2ccc(Br)s2)c2ccccc2n1Cc1ccccc1 do in these assays?
Wee1 degr inh: 10*; Mdm2 ligase inh: -16; m-calpain inh: 10; Pf gamet viab: 1

What do the screens show for `Cc1cccc(NC(=O)NNC(=O)c2sccc2-n2cccc2)c1`?
Wee1 degr inh: -2; Mdm2 ligase inh: -1; Hsp70 activator: 0; m-calpain inh: 13; Pf gamet viab: 14

How did Cc1nnc2n(CCc3ccccc3)c(=O)c3c4c(sc3n12)CCCC4 do in these assays?
Wee1 degr inh: 9.3*; Hsp70 activator: 0

What do the screens show for `COCCn1c(=NC(=O)c2ccc(S(=O)(=O)N3CCCc4ccccc43)cc2)sc2cc(S(C)(=O)=O)ccc21`?
Wee1 degr inh: 0; Mdm2 ligase inh: 42*; Hsp70 activator: 0; m-calpain inh: -43; Pf gamet viab: 4

Results for COCc1nc2ccccc2n1CCc1ccccc1 ?
Pf gamet viab: 6

How did Cc1ccc(Cc2cnc(N3C(=N)SC(C)C3=O)s2)cc1 (stereo not given) do in these assays?
Wee1 degr inh: -2; Mdm2 ligase inh: 1; Hsp70 activator: 0; m-calpain inh: -20; Pf gamet viab: 19

Results for Cn1c(=O)c2c3c(sc2n2c(SCC(N)=O)nnc12)CC(C(C)(C)C)CC3 (stereo not given) ?
Wee1 degr inh: -3; Mdm2 ligase inh: -6; Hsp70 activator: 0; m-calpain inh: 66*

How did COCCCNC(=O)/C=C1\Sc2ccccc2N(Cc2ccccc2F)C1=O do in these assays?
Wee1 degr inh: 9.7*; Mdm2 ligase inh: -13; Hsp70 activator: 0; m-calpain inh: -8; Pf gamet viab: -11

What do the screens show for `C[C@H](CO)N1C[C@H](C)[C@@H](CN(C)S(=O)(=O)c2ccccc2)Oc2ccc(NS(=O)(=O)c3cccs3)cc2C1=O`?
Pf gamet viab: 15

Results for CC(=O)C[C@H]1c2cc(F)ccc2S(=O)(=O)N1c1ccc(N(C)C)cc1 ?
Pf gamet viab: 8

Results for O=C1C=C(c2ccc3ccccc3c2)C[C@@H](c2ccc(F)cc2)C1 ?
Pf gamet viab: -27

What do the screens show for `O=C(CN1CCN(c2ncccn2)CC1)NCc1ccccc1`?
Wee1 degr inh: 0; Mdm2 ligase inh: 103*; Hsp70 activator: 0; m-calpain inh: -37

How did Cn1c(=O)[nH]c(=O)c2c1nc(SCCCO)n2CCCc1ccccc1 do in these assays?
Pf gamet viab: 3

How did O=C(NCCNc1ccc([N+](=O)[O-])cc1)c1cccc(Br)c1 do in these assays?
Wee1 degr inh: 9.4*; Mdm2 ligase inh: 4; Hsp70 activator: 0; m-calpain inh: -2; Pf gamet viab: -33

Results for CCS(=O)(=O)c1ccc(S(=O)(=O)CC)s1 ?
Wee1 degr inh: -2; Mdm2 ligase inh: -4; Hsp70 activator: 0; m-calpain inh: 52*

Results for CCCC(=O)NC(=S)Nc1ccc(S(=O)(=O)N2CCc3ccccc32)cc1 ?
Pf gamet viab: -9

Results for CCN(Cc1ccccc1)C(=O)c1c(-c2ccccc2Cl)noc1C ?
Pf gamet viab: -14

Results for CC1CCN(c2nc3ccccc3nc2C(C#N)C(=O)OC2CCCCC2)CC1 (stereo not given) ?
Wee1 degr inh: 12*; Mdm2 ligase inh: -17; Hsp70 activator: 0; m-calpain inh: -154

What do the screens show for `CC(=O)c1ccc(NC(=O)c2noc3c2CCC3)cc1`?
Wee1 degr inh: 10*; Mdm2 ligase inh: -76; Hsp70 activator: 0; m-calpain inh: 2; Pf gamet viab: -24

Results for COc1ccc([C@H]2CC(=O)C=C(c3cccc4c3Oc3ccccc3S4)C2)cc1 ?
Pf gamet viab: -17

Results for COc1ccccc1CNCC(=O)Nc1ccc(N2CCOCC2)cc1 ?
Wee1 degr inh: 2; Mdm2 ligase inh: 4; Hsp70 activator: 0; m-calpain inh: 22; Pf gamet viab: -1

How did CCOC(=O)N1CCN(c2ccccc2OC)CC1 do in these assays?
Wee1 degr inh: 9.6*; Mdm2 ligase inh: -5; m-calpain inh: -8; Pf gamet viab: 19

How did O=C(Nc1ccc2c(c1)CCC2)c1c(F)cccc1Cl do in these assays?
Wee1 degr inh: 8.9*; Mdm2 ligase inh: -19; Hsp70 activator: 1; m-calpain inh: 29; Pf gamet viab: 11

What do the screens show for `O=C(Nc1nc(-c2ccccn2)cs1)c1ccc(Br)s1`?
Wee1 degr inh: 0; Mdm2 ligase inh: 45*; Hsp70 activator: 0; m-calpain inh: -9; Pf gamet viab: 15

Results for COC(=O)c1ccccc1NC(=O)CSc1nccc(C)n1 ?
Wee1 degr inh: 10*; Mdm2 ligase inh: -5; Hsp70 activator: 0; m-calpain inh: 5; Pf gamet viab: 24

Results for COc1ccc(CC(=O)Nc2nc3ccccc3[nH]2)cc1 ?
Wee1 degr inh: 1; Mdm2 ligase inh: -4; m-calpain inh: 6; Pf gamet viab: 32

Results for CCOC(=O)c1ccc(-n2cccc2/C=C2\NC(=O)NC2=O)cc1 ?
Pf gamet viab: -20

How did O=c1[nH]c(-c2ccco2)nc2sc3c(c12)CCCC3 do in these assays?
Wee1 degr inh: 4; Mdm2 ligase inh: -14; Hsp70 activator: 1; m-calpain inh: -3; Pf gamet viab: 3

What do the screens show for `CCn1cc(C2=NC(c3ccccc3)CO2)c2ccccc21` (stereo not given)?
Wee1 degr inh: 39*; Hsp70 activator: 0; m-calpain inh: 15

Results for COc1ccc(CN2CCN(Cc3cc4ccccc4o3)CC2CCO)cc1C (stereo not given) ?
Pf gamet viab: 17
